Measurements published in ChEMBL document CHEMBL1126908, “Synthesis and evaluation of new 6-amino-substituted benzo[c]phenanthridine derivatives” (J Med Chem, 1993).
In brackets after ≈: the same amount, converted by molar mass.

Key:
L1210 = assay: Cytotoxicity against murine lymphoblastic leukemia cells (L1210).; type: functional, cell-based; settings: Mus musculus
How it was run: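 Murine L1210 cells grown in Dulbecco's MEM with 10% fetal calf serum at 37 °C, 5% CO2. Cells seeded, then after 24 h compounds added in duplicate at various concentrations and incubated 24 h. Cells counted by Coulter counter. IC50 taken as the dose giving 50% growth inhibition, extrapolated from regression curves of non-toxic experimental points.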

[1] = target: DNA topoisomerase 2-beta (Homo sapiens) (UniProt Q02880); assay: Inhibition of topoisomerase II; settings: Bos taurus
DNA topoisomerase 2-beta (Homo sapiens), sequence (Q02880 whole entry): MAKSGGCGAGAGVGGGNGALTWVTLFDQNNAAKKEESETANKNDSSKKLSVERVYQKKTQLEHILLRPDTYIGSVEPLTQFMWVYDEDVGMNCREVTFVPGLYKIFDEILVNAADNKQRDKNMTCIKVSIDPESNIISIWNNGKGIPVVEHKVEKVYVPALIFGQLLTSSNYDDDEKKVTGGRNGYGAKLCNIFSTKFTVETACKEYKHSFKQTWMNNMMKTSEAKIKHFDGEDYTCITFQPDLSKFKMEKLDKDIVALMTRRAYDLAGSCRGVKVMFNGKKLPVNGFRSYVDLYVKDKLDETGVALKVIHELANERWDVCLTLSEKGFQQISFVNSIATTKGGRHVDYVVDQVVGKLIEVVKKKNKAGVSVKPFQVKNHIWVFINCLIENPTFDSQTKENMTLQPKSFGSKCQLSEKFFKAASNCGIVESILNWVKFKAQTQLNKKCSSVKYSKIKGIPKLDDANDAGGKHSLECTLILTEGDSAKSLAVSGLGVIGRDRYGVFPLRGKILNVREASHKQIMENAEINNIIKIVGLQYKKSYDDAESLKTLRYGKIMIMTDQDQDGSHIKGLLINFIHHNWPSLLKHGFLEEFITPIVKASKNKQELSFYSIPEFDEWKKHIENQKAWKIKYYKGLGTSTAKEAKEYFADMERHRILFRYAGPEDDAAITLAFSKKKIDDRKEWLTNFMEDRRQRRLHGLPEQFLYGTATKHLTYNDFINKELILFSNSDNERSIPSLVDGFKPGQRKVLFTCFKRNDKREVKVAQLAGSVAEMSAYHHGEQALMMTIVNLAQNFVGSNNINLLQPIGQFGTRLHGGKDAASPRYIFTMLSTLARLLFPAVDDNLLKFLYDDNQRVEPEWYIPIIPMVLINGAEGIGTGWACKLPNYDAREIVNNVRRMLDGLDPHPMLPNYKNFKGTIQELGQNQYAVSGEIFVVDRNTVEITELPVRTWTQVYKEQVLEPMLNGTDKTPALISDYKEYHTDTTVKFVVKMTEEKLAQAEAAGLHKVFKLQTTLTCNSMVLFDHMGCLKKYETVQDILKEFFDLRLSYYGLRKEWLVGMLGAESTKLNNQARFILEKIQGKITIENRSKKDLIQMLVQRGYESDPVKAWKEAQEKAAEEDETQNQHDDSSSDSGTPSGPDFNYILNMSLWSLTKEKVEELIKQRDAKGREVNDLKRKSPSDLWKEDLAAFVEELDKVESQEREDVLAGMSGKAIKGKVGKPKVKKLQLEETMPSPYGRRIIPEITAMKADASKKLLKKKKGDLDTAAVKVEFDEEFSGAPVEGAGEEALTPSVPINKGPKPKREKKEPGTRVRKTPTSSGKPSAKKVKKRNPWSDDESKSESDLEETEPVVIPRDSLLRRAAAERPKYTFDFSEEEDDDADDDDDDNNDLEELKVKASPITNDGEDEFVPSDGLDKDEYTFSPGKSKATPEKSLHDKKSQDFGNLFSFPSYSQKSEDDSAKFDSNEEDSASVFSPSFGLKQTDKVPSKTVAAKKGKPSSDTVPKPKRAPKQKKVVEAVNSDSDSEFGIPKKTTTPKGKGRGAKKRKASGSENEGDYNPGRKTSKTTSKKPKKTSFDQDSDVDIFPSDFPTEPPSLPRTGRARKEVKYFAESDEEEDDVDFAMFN
How it was run: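 Topoisomerase I or II purified from calf thymus, tested in a DNA cleavage assay. Read-out is the minimal inhibitory concentration (μM), meaning the lowest concentration that gives detectable stimulation of DNA cleavage.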

[2] = The ratio of the mean survival time of treated animals on the mean survival time of controls multiplied by 100.It is measured at dose of 5 mg/kg; T/C value; type: functional
How it was run: (§1)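 Female BDF1 mice inoculated IP with 10⁶ P388 leukemia cells on day 0, with 10 controls and 6 mice per test group. Compounds given IP as 0.2-mL PBS solutions on days 1, 3 and 7. T/C = mean survival time of treated mice / mean survival time of controls × 100.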

[3] = The ratio of the mean survival time of treated animals on the mean survival time of controls multiplied by 100.It is measured at dose of 20 mg/kg; T/C value; type: functional; how it was run: as §1
[4] = Cytotoxicity was measured on human mammary adenocarcinoma cells(Calc 18); type: functional, cell-based
How it was run: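 Human mammary adenocarcinoma Calc 18 cells exposed to various drug concentrations for 96 h at 37 °C. Viability read by neutral red staining. IC50 is the concentration giving 50% growth inhibition.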

[5] = The ratio of the mean survival time of treated animals on the mean survival time of controls multiplied by 100.It is measured at dose of 10 mg/kg; T/C value; type: functional; how it was run: as §1
[6] = The ratio of the mean survival time of treated animals on the mean survival time of controls multiplied by 100.It is measured at dose of 40 mg/kg; T/C value; type: functional; how it was run: as §1
P388 [7] = assay: (§2) Cytotoxicity was measured on murine leukemia p388 CPT 0.3; type: functional; settings: Mus musculus
How it was run: (§3)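 Cells (P388, or camptothecin-resistant P388 CPT0.3) incubated 96 h at 37 °C with various drug concentrations. Viability read by neutral red staining. IC50 taken as the concentration giving 50% growth inhibition.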

P388 [8] = assay: as §2; type: functional, cell-based; settings: Mus musculus; how it was run: as §3
P388 [9] = assay: (§4) Cytotoxicity was measured on murine leukemia p388; type: functional, cell-based; settings: Mus musculus; how it was run: as §3
P388 [10] = assay: as §4; type: functional; settings: Mus musculus; how it was run: as §3
[11] = The ratio of the mean survival time of treated animals on the mean survival time of controls multiplied by 100.It is measured at dose of 100 mg/kg; T/C value; type: functional; how it was run: as §1
[12] = test system: P388 leukemia cells (Mus musculus); assay: Cytotoxicity was measured on cultured murine leukemia cells (P388)

Row | SMILES | IC50 (L1210) [nM] | MIC [1] [µM] | IC50 [4] [nM] | other results
1 | COc1ccc2ccc3c4ccccc4c(NCCCN(C)C)nc3c2c1 | 2600 |  |  | 
2 | CN(C)CCNc1nc2c3ccc(O)cc3ccc2c2ccc(O)cc12 | 500 | 3 (≈ 1.04 µg/mL) | 1000 | Ratio [2]: 119; Ratio [3]: 111; Ratio [5]: 111
3 | COc1ccc2c(ccc3c4ccccc4c(NCCN(C)C)nc23)c1 | 3000 | 10 (≈ 3.45 µg/mL) | 3000 | 
4 | COc1ccc2c(ccc3c4ccccc4c(NCCCN(C)C)nc23)c1 | 3400 | > 10 | 2500 | 
5 | CN(C)CCCNc1nc2c3ccc(O)cc3ccc2c2ccccc12 | 2600 | > 10 | 3000 | 
6 | CN(C)CCCNc1nc2c3ccc(O)cc3ccc2c2ccc(O)cc12 | 4500 | 10 (≈ 3.61 µg/mL) | > 10000 | 
7 | CN(C)CCNc1nc2c3ccccc3ccc2c2ccccc12 | > 90000 |  |  | 
8 | CN(C)CCNc1nc2c3ccc(O)cc3ccc2c2ccccc12 | 500 | 1 (≈ 0.331 µg/mL) | 1000 | Ratio [2]: 93; Ratio [3]: 118; Ratio [6]: 101; Ratio [5]: 138
9 | COc1ccc2ccc3c4ccccc4c(NCCN(C)C)nc3c2c1 | 2500 |  |  | 
10 | COc1cc([C@@H]2c3cc4c(cc3[C@@H](O[C@@H]3O[C@@H]5CO[C@@H](C)O[C@H]5[C@H](O)[C@H]3O)[C@H]3COC(=O)[C@H]23)OCO4)cc(OC)c1O |  | 0.1 (≈ 0.0589 µg/mL) |  | 
11 | CN(C)CCCNc1nc2c3cc(O)ccc3ccc2c2ccccc12 | 3400 | > 10 | 2500 | Ratio [2]: 91; Ratio [3]: 73; Ratio [5]: 90
12 | COc1cc2c(NCCN(C)C)nc3c4cc5c(cc4ccc3c2cc1OC)OCO5 | 300 | 1 (≈ 0.419 µg/mL) | 600 | IC90 (P388 [7]): 3500 nM; IC50 (P388 [8]): 150 nM; IC50 (P388 [9]): 900 nM; Ratio [2]: 99; Ratio [3]: 92; IC90 (P388 [10]): 3500 nM; Ratio [5]: 103
13 | CN(C)CCNc1nc2c3cc(O)ccc3ccc2c2ccccc12 | 500 | 10 (≈ 3.31 µg/mL) | 3000 | Ratio [2]: 92; Ratio [3]: 102; Ratio [5]: 83
14 | COc1ccc2c(ccc3c4ccc(OC)cc4c(NCCCN(C)C)nc23)c1 | 2500 | > 10 | 3000 | 
15 | COc1ccc2c(ccc3c4ccc(OC)cc4c(NCCN(C)C)nc23)c1 | 1700 | 10 (≈ 3.75 µg/mL) | 1500 | 
16 | COc1cc2ccc3c4cc(OC)c(OC)cc4c(NCCN(C)C)nc3c2cc1OC | > 5000 | > 10 | 3000 | 
17 | COc1cc2c(ccc3c4cc(OC)c(OC)cc4c[n+](C)c23)cc1O.[Cl-] [FAGARONINE] | 2000 |  |  | IC90 (P388 [7]): > 10000 nM; IC50 (P388 [8]): > 10000 nM; IC50 (P388 [9]): 2000 nM; IC90 (P388 [10]): 6000 nM; Ratio [11]: 265
18 | CC[C@@]1(O)C(=O)OCc2c1cc1n(c2=O)Cc2cc3ccccc3nc2-1 [CAMPTOTHECIN] |  | > 100 |  | IC50 [12]: 15 nM
19 | COc1ccc2c(c1)c(NCCN(C)C)nc1c3ccc(O)cc3ccc21 |  | 10 (≈ 3.61 µg/mL) | 1500 | 
